Data on nine compounds can be found in ChEMBL document CHEMBL3259538, “Identification of the stereochemical requirements in the 4-aryl-2-cycloalkylidenhydrazinylthiazole scaffold for the design of selective human monoamine oxidase B inhibitors” (Bioorg Med Chem, 2014).

In series [1] the target is T1, Amine oxidase [flavin-containing] A (Homo sapiens, UniProt P21397).
T1 sequence (P21397 whole entry): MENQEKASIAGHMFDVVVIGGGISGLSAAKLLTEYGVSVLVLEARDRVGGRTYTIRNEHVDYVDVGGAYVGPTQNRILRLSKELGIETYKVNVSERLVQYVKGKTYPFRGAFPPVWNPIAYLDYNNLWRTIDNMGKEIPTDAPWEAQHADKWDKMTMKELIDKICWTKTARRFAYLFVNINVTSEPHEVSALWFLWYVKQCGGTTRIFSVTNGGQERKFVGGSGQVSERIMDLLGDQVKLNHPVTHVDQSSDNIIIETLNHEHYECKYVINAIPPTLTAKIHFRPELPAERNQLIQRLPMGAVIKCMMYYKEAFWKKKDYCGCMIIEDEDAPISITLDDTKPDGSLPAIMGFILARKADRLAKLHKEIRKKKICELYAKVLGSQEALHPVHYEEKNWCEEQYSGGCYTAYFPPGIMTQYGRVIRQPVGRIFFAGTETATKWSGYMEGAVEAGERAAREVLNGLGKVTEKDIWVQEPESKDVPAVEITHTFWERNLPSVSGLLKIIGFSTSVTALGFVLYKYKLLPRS
In words: Inhibition of human recombinant MAO-A expressed in baculovirus-infected BTI-TN-5B1-4 cell microsomes assessed as decrease in H2O2 production using p-tyramine as substrate preincubated for 15 mins by Amplex Red reagent based fluorimetric method.

Series [2] has as its target T2, Amine oxidase [flavin-containing] B (Homo sapiens, UniProt P27338).
T2 sequence (P27338 whole entry): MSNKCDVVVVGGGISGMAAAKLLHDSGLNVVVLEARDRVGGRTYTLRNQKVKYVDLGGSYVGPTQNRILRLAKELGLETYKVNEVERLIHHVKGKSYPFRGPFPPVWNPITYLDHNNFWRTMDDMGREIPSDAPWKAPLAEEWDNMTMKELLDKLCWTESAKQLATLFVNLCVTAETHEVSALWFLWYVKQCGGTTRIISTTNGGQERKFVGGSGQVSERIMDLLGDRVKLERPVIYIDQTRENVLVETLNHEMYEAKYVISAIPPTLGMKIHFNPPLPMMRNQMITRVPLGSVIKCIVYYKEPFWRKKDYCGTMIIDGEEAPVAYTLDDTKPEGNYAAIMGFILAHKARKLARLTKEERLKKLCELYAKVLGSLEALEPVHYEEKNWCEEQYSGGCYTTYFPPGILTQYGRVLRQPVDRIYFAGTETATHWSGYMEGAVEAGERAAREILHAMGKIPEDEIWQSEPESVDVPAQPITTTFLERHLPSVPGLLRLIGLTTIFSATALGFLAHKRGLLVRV
Put plainly: biochemical. It counts as cell-based, BTI-TN-5B1-4.

Series [3] has as its system BTI-TN-5B1-4. Put plainly: Selectivity index, ratio of IC50 for human recombinant MAO-A expressed in baculovirus-infected BTI-TN-5B1-4 cell microsomes to IC50 for human recombinant MAO-B expressed in baculovirus-infected BTI-TN-5B1-4 cell microsomes.
The target of series [4] is T1, Amine oxidase [flavin-containing] A. In words: Inhibition of human recombinant MAO-A expressed in baculovirus-infected BTI-TN-5B1-4 cell microsomes assessed as decrease in H2O2 production using p-tyramine as substrate at 100 uM preincubated for 15 mins by Amplex Red reagent based fluorimetric method. To be noted: bti-tn-5b1-4, 100 µM. The method, boiled down: (§1)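 Microsomal enzyme in 0.05 M sodium phosphate, pH 7.4. The enzyme amount was adjusted so that controls oxidize 165 pmol p-tyramine/min. Drug and enzyme were preincubated for 15 min at 37 °C. Final 200 µM Amplex Red and 1 U/mL HRP were then added. Resorufin fluorescence (ex 545/em 590 nm) was read linearly over 15 min at 37 °C. Background without enzyme was subtracted, and drug interference was checked with Amplex Red alone.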

In series [5] the target is T2, Amine oxidase [flavin-containing] B. Put plainly: Inhibition of human recombinant MAO-B expressed in baculovirus-infected BTI-TN-5B1-4 cell microsomes assessed as decrease in H2O2 production using p-tyramine as substrate at 1 mM preincubated for 15 mins by Amplex Red reagent based fluorimetric method. The following applies: bti-tn-5b1-4, 1000 µM. The method, boiled down:
as §1

Consider `C[C@@H]1CC/C(=N\Nc2nc(-c3ccc(F)cc3F)cs2)C1`, for which the IC50 worked out at 13100 nM in series [1] and 5.06 nM in series [2]. Also, the Ratio IC50 in series [3] turned out to be 2580.
Turning to `C[C@@H]1CC/C(=N/Nc2nc(-c3ccc(F)cc3F)cs2)C1`, the IC50 amounted to 13800 nM in series [1] and 2.91 nM in series [2]. The Ratio IC50 in series [3] was 4740.
As to `C[C@@H]1CCC(=NNc2nc(-c3ccc(F)cc3F)cs2)C1`, the IC50 in series [1] amounted to 15500 nM; in series [2], 5.32 nM. In addition, in series [3], the Ratio IC50 was determined as 2920.
In the same order, the values of `CC1CCC/C1=N\Nc1nc(-c2ccc([N+](=O)[O-])cc2)cs1` (mixture of isomers) are 19200 nM, 8.31 nM and 2310.
In series [2], `CC1CC/C(=N\Nc2nc(-c3ccc([N+](=O)[O-])cc3)cs2)C1` (mixture of isomers) gave an IC50 of 376 nM. The Ratio IC50 in series [3] was > 266. In addition, in series [4], the “inhibition (INH)” value was “Not Active”.
Turning to `CC1CC/C(=N\Nc2nc(-c3ccc(C#N)cc3)cs2)C1` (mixture of isomers), the IC50 in series [1] came out at 11100 nM; in series [2], 227 nM. The Ratio IC50 in series [3] turned out to be 49.
In the same order, the values of `CC1CC/C(=N\Nc2nc(-c3ccc(F)cc3F)cs2)C1` (mixture of isomers) are 16900 nM, 9.34 nM and 1810.
As to `O=C1Nc2ccccc2C1=O` [ISATIN], the “inhibition (INH)” value in series [4] was “Not Active”.
Turning to `O=C(NCCN1CCOCC1)c1ccc(Cl)cc1` [MOCLOBEMIDE], the “inhibition (INH)” value in series [5] is “Not Active”.
